Each structure is given as a SMILES string.

Broadly, the Ki is the dissociation constant of the complex between target and ligand, obtained from inhibition or displacement. Low readings indicate tighter binding, high ones weaker binding.

The target in test [1] is T1, Adenosine deaminase (Bos taurus, UniProt P56658).
T1 sequence (P56658 whole entry): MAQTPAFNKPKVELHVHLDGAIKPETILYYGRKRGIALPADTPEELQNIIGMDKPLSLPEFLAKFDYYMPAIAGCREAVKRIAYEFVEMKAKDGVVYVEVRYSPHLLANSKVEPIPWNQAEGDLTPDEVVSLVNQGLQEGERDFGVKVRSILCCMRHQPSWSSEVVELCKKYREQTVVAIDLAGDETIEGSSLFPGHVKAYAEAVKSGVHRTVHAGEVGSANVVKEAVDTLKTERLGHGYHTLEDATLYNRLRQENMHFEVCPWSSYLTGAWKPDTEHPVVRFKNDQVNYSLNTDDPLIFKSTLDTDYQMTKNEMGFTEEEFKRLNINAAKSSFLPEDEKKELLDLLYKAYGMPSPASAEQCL
In words: Inhibitor constant against adenosine deaminase in 0.05 M sodium phosphate buffer at pH 7.0, was determined after heating to 100 degrees celsius. The gist of the method:
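Dialdehyde pre-heated as an aqueous phosphate-buffer solution at 100 °C (about 1 h). Adenosine deaminase (0.25 unit) added to buffered adenosine (30–70 μM) plus dialdehyde (3-190 μM) in 0.05 M sodium phosphate, pH 7.0, 25 °C. Absorbance change at 265 nm followed. At least five substrate and two inhibitor levels used. Ki from Lineweaver–Burk plots, least-squares lines.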

For test [2], the target named is T1, Adenosine deaminase. Kind of test: Inhibitory constant against adenosine deaminase in 0.05 M sodium phosphate buffer at pH 7.0, was determined before heating.
The target in test [3] is T1, Adenosine deaminase. In words: Inhibitory constant against adenosine deaminase in 0.05 M sodium phosphate buffer at pH 7.0 was determined before heating.
For test [4], the target named is T1, Adenosine deaminase. Kind of test: Inhibitor constant against adenosine deaminase in 0.05 M sodium phosphate buffer at pH 7.0 was determined after heating to 100 degrees celsius. The gist of the method: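 Dialdehyde heated at 100 °C in aqueous phosphate buffer before testing. Adenosine deaminase (0.25 unit) added to buffered adenosine (30–70 μM, at least five levels) with dialdehyde (3–190 μM, two levels). Rate of absorbance change at 265 nm followed at 25 °C, 0.05 M sodium phosphate, pH 7.0. Ki from Lineweaver–Burk plots fitted by Wilkinson least squares.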

Turning to `Nc1ncnc2c1ncn2[C@@H](C=O)O[C@@H](C=O)CO`, the results for the Ki in test [1] and in test [2] were 5 µM and 520 µM, respectively.

Turning to `C=C(C=O)OC(C=O)n1cnc2c(N)ncnc21` (centres undefined), the Ki in test [3] came to 4 µM. That is a single-digit micromolar value.

`Nc1ncnc2c1ncn2[C@H](C=O)O[C@@H](C=O)CO`: the Ki in test [4] came out at 8 µM; in test [2], 310 µM.

In the case of `Nc1ncnc2c1ncn2[C@@H](C=O)OCC=O`, the Ki in test [3] was 46 µM; in test [4], 30 µM.

As for `Nc1ncnc2c1ncn2[C@H](C=O)OCC=O`, the Ki worked out at 780 µM in test [3] and 800 µM in test [4].

`CC(O)[C@H](C=O)OC(C=O)n1cnc2c(N)ncnc21` (single isomer, unassigned): the affinity in test [4], expressed as Ki, was 21 µM.

`CC(O)[C@@H](C=O)OC(C=O)n1cnc2c(N)ncnc21` (single isomer, unassigned; 7) yielded a Ki in test [4] of 24 µM.

Turning to `CC(O)[C@@H](C=O)OC(C=O)n1cnc2c(N)ncnc21` (single isomer, unassigned; 10), the values for the Ki in test [3] and in test [4] were 150 µM and 20 µM, respectively.

In the case of `C[C@@H](C=O)O[C@@H](C=O)n1cnc2c(N)ncnc21` (stereo in doubt; 4), the Ki turned out to be 28 µM in test [3] and 30 µM in test [4].

`CC(O)[C@H](C=O)O[C@@H](C=O)n1cnc2c(N)ncnc21` (stereo in doubt; 8) displayed a Ki in test [4] of 69 µM.

In test [4], `CC(O)[C@H](C=O)O[C@@H](C=O)n1cnc2c(N)ncnc21` (stereo in doubt; 9) had a Ki of 38 µM.

In the case of `C[C@@H](C=O)O[C@@H](C=O)n1cnc2c(N)ncnc21` (stereo in doubt; 13), the figures for the Ki in test [3] and in test [4] were 160 µM and 100 µM, respectively.
